Source: ChEMBL document CHEMBL2203222, “Mannich bases of scutellarein as thrombin-inhibitors: design, synthesis, biological activity and solubility” (Bioorg Med Chem, 2012)
Values after ≈ are worked out from the molar mass of the structure shown.

Assays:
[1] = tested on: Plasma; assay: Antithrombin activity in New Zealand white rabbit plasma assessed as fibrinogen content at 25 uM by coagulometer; type: functional, Oryctolagus cuniculus
[2] = Solubility of the compound in water by UV-visible spectrophotometry relative to scutellarein; type: physicochemical
[3] = Solubility of the compound in water by UV-visible spectrophotometry; type: physicochemical
[4] = tested on: Plasma; assay: Antithrombin activity in New Zealand white rabbit plasma assessed as thrombin time at 25 uM by coagulometer; type: functional, Oryctolagus cuniculus
[5] = tested on: Radical scavenging activity; assay: Antioxidant activity assessed as inhibition of DPPH radical by spectrophotometric analysis […]; type: functional
Summary of the method: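 Sample in DMSO mixed with an equal volume of 0.2 mM ethanolic DPPH. Test compounds spanned […], alongside reference antioxidants and a DMSO control. Reaction ran 30 min at 25 °C, then absorbance was read at 517 nm on a microplate reader. Scavenging % = (1 − A_test/A_control) × 100, with A_control taken from DMSO alone.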

[6] = tested on: Plasma; assay: Antithrombin activity in New Zealand white rabbit plasma assessed as activated partial thromboplastin time at 25 uM by coagulometer; type: functional, Oryctolagus cuniculus
[7] = tested on: Plasma; assay: Antithrombin activity in New Zealand white rabbit plasma assessed as prothrombin time at 25 uM by coagulometer; type: functional, Oryctolagus cuniculus
[8] = Absolute bioavailability in po dosed Beagle dog; type: ADME, organism-based, Canis lupus familiaris; conditions: in vivo

Compound | fold change (FC) [2] | solubility [3] [µM] | Activity [1] [g/L] | TT [4] [s] | IC50 [5] [µM] | APTT [6] [s] | PT [7] [s] | bioavailability [8] [%]
O=C(O)[C@H]1O[C@@H](Oc2cc3oc(-c4ccc(O)cc4)cc(=O)c3c(O)c2O)[C@H](O)[C@@H](O)[C@@H]1O [SCUTELLARIN] |  |  |  |  |  |  |  | 0.4
CCCCN1CCN(Cc2c(O)c(O)c(O)c3c(=O)cc(-c4ccc(O)cc4)oc23)CC1 | 1.31 | 9.11 (≈ 4.01 µg/mL) | 5.56 | 13.45 | 32.7 | 35.01 | 7.4 | 
CN1CCN(Cc2c(O)c(O)c(O)c3c(=O)cc(-c4ccc(O)cc4)oc23)CC1 | 1.05 | 7.28 (≈ 2.9 µg/mL) | 5.46 | 14.4 | 32.5 | 35.42 | 7.71 | 
CCN1CCN(Cc2c(O)c(O)c(O)c3c(=O)cc(-c4ccc(O)cc4)oc23)CC1 | 1.02 | 7.07 (≈ 2.92 µg/mL) | 5.54 | 14.13 | 32.4 | 35.15 | 7.41 | 

Further lines, with some results ahead:

fold change (FC) [2] | solubility [3] [µM] | Compound | Activity [1] [g/L] | TT [4] [s] | IC50 [5] [µM] | APTT [6] [s] | PT [7] [s] | bioavailability [8] [%]
1.23 | 8.58 (≈ 2.95 µg/mL) | CN(C)Cc1c(O)c(O)c(O)c2c(=O)cc(-c3ccc(O)cc3)oc12 | 5.56 | 12.58 | 26.5 | 34.23 | 7.45 | 
1.11 | 7.71 (≈ 2.86 µg/mL) | CCN(CC)Cc1c(O)c(O)c(O)c2c(=O)cc(-c3ccc(O)cc3)oc12 | 5.36 | 12.63 | 25 | 34.62 | 7.55 | 
1.15 | 7.97 (≈ 3.18 µg/mL) | CC(C)N(Cc1c(O)c(O)c(O)c2c(=O)cc(-c3ccc(O)cc3)oc12)C(C)C | 5.54 | 11.75 | 30.1 | 34.52 | 7.47 | 
 | 6.95 (≈ 1.99 µg/mL) | O=c1cc(-c2ccc(O)cc2)oc2cc(O)c(O)c(O)c12 [SCUTELLAREIN] | 5.96 | 10.25 | 24 | 33.36 | 7.34 | 
1.67 | 11.6 (≈ 4.48 µg/mL) | O=c1cc(-c2ccc(O)cc2)oc2c(CN3CCOCC3)c(O)c(O)c(O)c12 | 5.26 | 14.48 | 30.9 | 35.48 | 7.84 | 
